Assay [1] in a line: Binding affinity to 5'ACGCGT3' sequence of cognate DNA by surface plasmon resonance method. The method, boiled down:
(§1)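 SPR at 25 °C in degassed MES buffer (200 mM Na+, 10 mM MES, 1 mM EDTA, surfactant P20, pH 6.25). DNA hairpins were immobilized to about 400 RU, with one flow cell left blank. Ligand (0.1–400 nM) was injected at 20 µL/min for 12.5 min, then dissociated for 20 min. The surface was regenerated with 500 mM NaCl/25 mM NaOH. Global 1:1 kinetic fit; Keq = ka/kd.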

A short description of assay [2]: Binding affinity to 5'ACGCGT3' sequence of cognate DNA at 0.5 uM by DnaseI footprinting assay. The method, boiled down:
(§2)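 DNA was incubated 30 min with ligand in TN buffer (10 mM Tris, 10 mM NaCl, pH 7). Digestion ran 3 min with DNase I in buffer containing NaCl, MgCl2 and MnCl2, then stopped on dry ice. Products were resolved on a 10% polyacrylamide/7.5 M urea gel and read by autoradiography.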

The nature of assay [3]: Binding affinity to 5'ACGTGT3' sequence of cognate DNA at 5 uM by DnaseI footprinting assay. The method, boiled down: as §2
Assay [4] concerns Nucleic Acid. Briefly: Binding affinity to 5'ACGCGT3' sequence of cognate DNA assessed as change in melting temperature by thermal denaturation method. Format: nucleic-acid assay. An outline of the steps:
(§3)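 Thermal melting in PO 0 buffer (10 mM sodium phosphate, 1 mM EDTA, pH 6.2). Oligonucleotides were reannealed first (70 °C for 1 min, then cooled to RT). Ramp from 25 to 95 °C at 0.5 °C/min, with Abs260 recorded every 0.5 °C. Tm was taken as the maximum of the first derivative, and ΔTm was the shift on ligand binding.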

The subject of assay [5] is Nucleic Acid. Briefly: Binding affinity to 5'ACCGGT3' sequence of non-cognate DNA assessed as change in melting temperature by thermal denaturation method. Format: nucleic-acid assay. An outline of the steps: as §3
The subject of assay [6] is Nucleic Acid. Description: Binding affinity to 5'AAATTT3' sequence of non-cognate DNA assessed as change in melting temperature by thermal denaturation method. It counts as nucleic-acid assay. The method, boiled down:
as §3

Assay [7] in a line: Binding affinity to 5'ACCGGT3' sequence of non-cognate DNA by surface plasmon resonance method. An outline of the steps: as §1
Assay [8] in a line: Binding affinity to 5'AAATTT3' sequence of non-cognate DNA by surface plasmon resonance method. An outline of the steps:
as §1

Assay [9] in a line: Binding affinity to 5'ACCGGT3' sequence of non-cognate DNA assessed as heat change by isothermal titration colorimetry. The method, boiled down:
(§4)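 ITC at 25, 30 and 35 °C. DNA (2 µM in PO 5) was titrated with ligand (0.5 mM in PO 5) in 3 µL injections every 300 s, 50 injections in total. One-site model fit, with a linear fit subtracted to remove non-specific heat. ΔG was taken from SPR Keq as −RT ln Keq.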

The nature of assay [10]: Binding affinity to 5'AAATTT3' sequence of non-cognate DNA assessed as heat change by isothermal titration colorimetry. An outline of the steps:
as §4

The nature of assay [11]: Binding affinity to 5'ACGCGT3' sequence of cognate DNA assessed as exothermic enthalpy at 25 to 50 degC by isothermal titration colorimetry.

The structures appear in SMILES notation. Active and inactive are the calls of the source. The rule behind the calls is not given here.

K, Activity and ΔTm data for three compounds are collected here from ChEMBL document CHEMBL1152237, “Sequence specific and high affinity recognition of 5'-ACGCGT-3' by rationally designed pyrrole-imidazole H-pin polyamides: thermodynamic and structural studies” (Bioorg Med Chem, 2008).

`CN(C)CCNC(=O)c1nc(NC(=O)c2cc(NC(=O)c3nc(NC(=O)c4cccn4C)cn3C)cn2C)cn1C` displayed a K in assay [1] of 7.1 ×10⁶ /M. Further, the result in [2] and in assay [3] was Active. In addition, the thermal shift (ΔTm) in the assay with Nucleic Acid [4] came to 3 °C; with Nucleic Acid [5], 0.1 °C; in the assay with Nucleic Acid [6], 0.1 °C.

For `CN(C)CCNC(=O)c1nc(NC(=O)c2cc(NC(=O)c3nc(NC=O)cn3C)cn2C)cn1C`, the K in assay [1] came out at 1.9 ×10⁸ /M; in assay [7] it was 2.2 ×10⁵ /M; in assay [8], 5.3 ×10⁴ /M. The values for the shift in melting temperature (ΔTm) with Nucleic Acid [4], in the assay with Nucleic Acid [5] and in the assay with Nucleic Acid [6] were 7.8 °C, 1.1 °C and 0.9 °C, respectively. The outcome in assay [9] and in assay [10] was inactive.

For the compound `CN(C)CCNC(=O)c1nc(NC(=O)c2cc(NC(=O)c3nc(NC=O)cn3C)cn2CCOCCOCCn2cc(NC(=O)c3nc(NC=O)cn3C)cc2C(=O)Nc2cn(C)c(C(=O)NCCN(C)C)n2)cn1C`, the values for the K in [1], in [7] and in assay [8] were 2 ×10¹⁰ /M, 1.1 ×10⁸ /M and 5 ×10⁵ /M, respectively. The ΔTm in the assay on Nucleic Acid [4] was > 30 °C; with Nucleic Acid [5] it was 14.1 °C; in the assay with Nucleic Acid [6], 9.3 °C. The result in [9] and in assay [10] was inactive. The result in assay [11] was Active.
